According to PubChem BioAssay:
Calls of active or inactive are those of the source.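 How the source made its calls, unless noted: active means inhibition at or above 50% at 10 µM; inactive means inhibition below 50%.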

Experiments:
[1] = inhibitors of TNFa-induced NFkB p65 translocation, primary screen, imaging, HUVEC, MLSMR starter and 10KST1 sets (AID 438;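 active means inhibition above 20% together with a positive visual image hit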;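 further: compound added about 3h40 before a 20 min TNFalpha stimulation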;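 on inhibition: signal is the nuclear over cytoplasmic p65 intensity ratio per well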); details: HUVEC TNFa-induced p65 nuclear translocation; cell count: measured here: nuclei count (cytotoxicity indicator), at 2.08 µM; inhibition: at 2 µM, stronger effect = higher value, 0% TNFa-plus-vehicle, 100% no-TNFa wells
[2] = inhibitors of mutant huntingtin aggregation, primary screen, imaging, exon1htt(103Q)mCFP cells, high-content imaging (AID 483;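 active means visual image review flags a hit and inhibition of aggregation exceeds 20%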;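 further: compound exposure lasted 3 days before fixation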;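 on nuclei count: percent of the per-plate median nuclei count of sample wells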); details: exon1htt(103Q)mCFP cell line, aggregate imaging, at 2 µM; inhibition of aggregation: stronger effect = higher value; nuclei count: measured here: cell count, toxicity
[3] = inhibitors of E-selectin induction by TNFa, primary screen, imaging, HUVEC, immunofluorescence, MLSMR starter and 10KST1 sets (AID 487;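 active means visually confirmed hit in the image check and inhibition above 20%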;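 on inhibition: signal is fraction of cell area covered by stained E-selectin grains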;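 on nuclei count: 100% = median nuclei count of all wells on the same plate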); details: HUVEC TNFalpha-induced E-selectin immunofluorescence imaging, at 2 µM; inhibition: stronger effect = higher value; nuclei count: measured here: cell number, toxicity
[4] = molecular target: Voltage-gated potassium channel subunit beta-2 (Rattus norvegicus) (UniProt P62483); assay: KvBeta enzyme negative modulators, primary screen, biochemical, NADPH fluorescence (AID 622;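 active means fluorescence slope higher than the sample average by over 3 SD, cut at about -0.22 in these data, passing the limit was not always enough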;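 further: slope of raw intensity against log time taken from 70 to 1610 s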); details: recombinant KvBeta, 4-cyanobenzaldehyde reduction, at 10 µM, stronger effect = higher value
Voltage-gated potassium channel subunit beta-2 (Rattus norvegicus), sequence (P62483 whole entry, looked up): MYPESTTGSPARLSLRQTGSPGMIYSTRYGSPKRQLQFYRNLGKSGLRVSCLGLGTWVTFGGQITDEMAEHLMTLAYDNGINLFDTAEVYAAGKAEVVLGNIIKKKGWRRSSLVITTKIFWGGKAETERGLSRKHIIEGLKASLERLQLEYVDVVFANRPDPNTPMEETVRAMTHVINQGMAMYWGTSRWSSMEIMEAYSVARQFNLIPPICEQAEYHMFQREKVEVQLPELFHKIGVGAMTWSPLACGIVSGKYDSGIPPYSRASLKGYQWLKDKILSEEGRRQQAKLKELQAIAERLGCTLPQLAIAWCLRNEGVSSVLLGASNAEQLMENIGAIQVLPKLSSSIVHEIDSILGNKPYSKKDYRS

[5] = molecular target: Voltage-gated potassium channel subunit beta-2 (Rattus norvegicus) (UniProt P62483); assay: KvBeta positive modulators, primary screen, biochemical, NADPH fluorescence (AID 623;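 active means NADPH fluorescence slope more negative than the mean of all samples by about 3 SD, 99.7% confidence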;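 further: fluorescence intensity change per second fitted from 20 to 320 s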); details: Recombinant KvBeta, NADPH fluorescence decrease slope, 10 min; at 10 µM; stronger effect = lower value
[6] = molecular target: Muscarinic acetylcholine receptor M4 (Homo sapiens) (UniProt P08173); assay: compounds altering M4/GIRK thallium flux, either direction, primary screen, M4 allosteric agonist project, cell-based, HEK293 M4/GIRK, BTC-AM (AID 625;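 active means fluorescence slope after compound addition differing from the mean of all tested samples at 99.7% confidence, mostly higher but some lower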;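 further: thallium influx through GIRK channels coupled to M4 in HEK293 cells with BTC-AM dye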); details: at 10 µM, actives lie on both sides
Muscarinic acetylcholine receptor M4 (Homo sapiens), sequence (P08173 whole entry, looked up): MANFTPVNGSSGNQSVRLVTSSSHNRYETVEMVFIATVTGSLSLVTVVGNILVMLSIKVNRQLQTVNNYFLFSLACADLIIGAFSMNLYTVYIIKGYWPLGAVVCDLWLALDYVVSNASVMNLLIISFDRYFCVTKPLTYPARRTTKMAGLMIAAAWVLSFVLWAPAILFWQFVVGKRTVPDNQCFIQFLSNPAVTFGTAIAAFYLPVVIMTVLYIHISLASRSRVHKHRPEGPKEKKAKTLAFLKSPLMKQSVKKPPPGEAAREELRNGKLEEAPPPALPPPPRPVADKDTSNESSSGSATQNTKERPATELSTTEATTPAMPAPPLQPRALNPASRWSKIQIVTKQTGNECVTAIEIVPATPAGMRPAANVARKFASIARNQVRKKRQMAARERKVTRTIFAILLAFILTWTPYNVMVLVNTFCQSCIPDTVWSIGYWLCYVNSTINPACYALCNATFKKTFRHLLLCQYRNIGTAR
Procedure, shortened: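 Material: HEK293 cells with M4 receptor and GIRK channels; Times: cells overnight at 37 °C, BTC-AM loading 1 h, reads 2 min total; Technique: kinetic BTC-AM fluorescence sampled at 1 Hz, 10 s pre-addition baseline; Read-out basis: slope over 15–24 s of trace normalized to starting intensity; Controls: carbachol positive, DMSO negative.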

[7] = inhibitors of Sendai virus-induced IRF3 signaling, primary screen, TLR/RLR signaling modifier project, cell-based, Sendai virus stimulus, luciferase, 10K MLSCN set (AID 602276); details: HEK293 RL24 IRF3 luciferase reporter, at 10 µM, stronger effect = higher value;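 further: firefly luciferase from ISG56 promoter only with Renilla not read in this screen; 0% = Sendai virus plus DMSO and 100% = medium plus DMSO without virus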
[8] = inhibitors of poly I:C-induced TLR3 signaling, primary screen, cell-based, poly I:C stimulus, luciferase, 10K MLSCN set (AID 602277;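 active means inhibition of the reporter signal at or above 50%; inactive means inhibition below 50%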); details: HEK293-TLR3 RL24 IRF3 luciferase reporter, at 10 µM, stronger effect = higher value

Row | Structure (SMILES) | cell count [1] | inhibition [1] | inhibition of aggregation [2] | nuclei count [2] [%] | inhibition [3] | nuclei count [3] [%] | fluorescence slope [4] | NADPH fluorescence slope [5] | fluorescence slope [6] | inhibition [7] | inhibition [8]
1 | CCn1c(CNc2ccc(C)cc2)nnc1SCC(=O)NCc1ccccc1 | 648 | 13.4% (inactive) | 5.4% (inactive) | 81.4 | -45% (inactive) | 115 | -0.486 (inactive) | 0.000173 (inactive) | 0.00606 (inactive) | -9.51% (inactive) | -4.1% (inactive)
2 | Cc1ccc(-c2cc(C(F)(F)F)n3ncc(C(=O)O)c3n2)cc1 | 412 | 3.1% (inactive) | -8.3% (inactive) | 109 | -26.7% (inactive) | 110 | -0.524 (inactive) | -3.4e-05 (inactive) | 0.00395 (inactive) | 19.6% (inactive) | 21.8% (inactive)
3 | Cc1ccc(N2CCN(C(=O)c3ccccc3Br)CC2)c(C)c1 | 655 | -20.4% (inactive) | 0% (inactive) | 91.9 | -13.4% (inactive) | 101 | -0.532 (inactive) | 5.2e-06 (inactive) | 0.00352 (inactive) | 15.2% (inactive) | 23.3% (inactive)
4 | O=C(COc1ccc(Cl)cc1)Nc1ncccn1 | 436 | -3.8% (inactive) | 4.3% (inactive) | 98.6 | -12.3% (inactive) | 87.1 | -0.456 (inactive) | -7.3e-05 (inactive) | 0.00491 (inactive) | 14.4% (inactive) | -0.516% (inactive)
5 | CC1(C)CC(=O)c2cc(OCC(=O)N3CCN(c4ccccc4F)CC3)ccc2O1 | 550 | -19.1% (inactive) | -3.9% (inactive) | 94.6 | -101% (inactive) | 118 | -0.288 (inactive) | -5.4e-06 (inactive) | 0.00419 (inactive) | 19.9% (inactive) | 0.776% (inactive)
6 | O=C(CSc1ccc(Cl)cc1)OCc1nnc(-c2ccccc2)o1 | 503 | -1.1% (inactive) | 8.3% (inactive) | 108 | -46.5% (inactive) | 115 | -0.613 (inactive) | 6.8e-05 (inactive) | 0.00469 (inactive) | -5.35% (inactive) | -4.44% (inactive)
7 | O=C(Nc1nc2ccc(S(=O)(=O)N3CCCC3)cc2s1)C1CCCO1 (stereo not drawn) | 504 | -12.6% (inactive) | -7.9% (inactive) | 55.6 | 28.1% (inactive) | 93.1 | -0.455 (inactive) | -4.6e-05 (inactive) | 0.00425 (inactive) | 14.9% (inactive) | 15.2% (inactive)
8 | COC(=O)C1=C(C)NC(=O)C1(NC(=O)c1cccnc1)C(F)(F)F (stereo not drawn) | 609 | -3.9% (inactive) | -6.9% (inactive) | 87.8 | -68.7% (inactive) | 103 | -0.565 (inactive) | -2.9e-05 (inactive) | 0.00444 (inactive) | -31.4% (inactive) | 56.2% (active)
